Activity calls are given as the source filed them. No cut-off for these calls is given here.
How the values were obtained:
[1] = target: T1, Substance-P receptor (Homo sapiens, UniProt P25103); test: Displacement of [3H]substance P from NK1 receptor in human astrocytoma cells at 200 uM; type: cell-based
[2] = target: T1, Substance-P receptor; test: Displacement of [3H]substance P from NK1 receptor in human astrocytoma cells; type: cell-based
Method in brief: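 Whole human astrocytoma cells; inhibition of [³H]-SP binding reported as a Ki in μM.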

T1 sequence (P25103 whole entry): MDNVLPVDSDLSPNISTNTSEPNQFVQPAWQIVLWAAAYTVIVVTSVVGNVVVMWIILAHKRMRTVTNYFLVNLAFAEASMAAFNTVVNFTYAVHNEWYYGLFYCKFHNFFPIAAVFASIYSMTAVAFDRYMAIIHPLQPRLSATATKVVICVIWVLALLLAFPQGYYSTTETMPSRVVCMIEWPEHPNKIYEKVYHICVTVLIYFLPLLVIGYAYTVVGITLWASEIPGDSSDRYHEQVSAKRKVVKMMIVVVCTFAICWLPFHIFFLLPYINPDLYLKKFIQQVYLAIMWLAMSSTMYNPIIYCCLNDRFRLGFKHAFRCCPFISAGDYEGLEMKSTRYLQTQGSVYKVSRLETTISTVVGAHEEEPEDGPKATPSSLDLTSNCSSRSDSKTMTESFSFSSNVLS

| SMILES | Activity [1] | Ki [2] |
| --- | --- | --- |
| C[C@H]1N[C@H]2N(C1=O)c1ccccc1[C@@]21C[C@@H]2C(=O)N[C@](C)(O1)c1nc3ccccc3c(=O)n12 | inactive |  |
| O=C(N[C@H](CO)Cc1ccccc1)c1ccccc1 | inactive |  |
| O=C1N[C@@H](Cc2ccc(O)cc2)C(=O)N2CCC[C@@H]12 | inactive |  |
| C=CC(C)(C)[C@@]12C[C@H]3C(=O)Nc4ccccc4C(=O)N3[C@@H]1N(C(C)=O)c1ccccc12 [ACYL ASZONALENIN] |  | 170 µM |
| C[C@@]12NC(=O)[C@@H](C[C@@]13c1ccccc1N1C(=O)CN[C@@H]13)n1c2nc2ccccc2c1=O [SPIROQUINAZOLINE] |  | 95 µM |
| O=C1N[C@@H](Cc2c[nH]c3ccccc23)C(=O)Nc2ccccc21 | inactive |  |

The next lines start with results.

| Activity [1] | SMILES | Ki [2] |
| --- | --- | --- |
| inactive | O=C1N[C@@H](Cc2ccccc2)C(=O)N2CCC[C@@H]12 |  |
| inactive | CC(C)[C@@H]1NC(=O)[C@@H]2CCCN2C1=O |  |
| inactive | O=C1N[C@@H](Cc2ccccc2)C(=O)N2CCC[C@H]12 |  |
| inactive | CC(C)C[C@@H]1NC(=O)[C@@H]2CCCN2C1=O |  |
| inactive | CC(C)[C@@H]1NC(=O)[C@H]2CCCN2C1=O |  |
| inactive | O=C1N[C@@H](Cc2ccc(O)cc2)C(=O)N2CCC[C@H]12 |  |
